Source: ChEMBL document CHEMBL1121953, “Carbon-7 substituted actinomycin D analogues as improved antitumor agents: synthesis and DNA-binding and biological properties” (J Med Chem, 1982)
Values after ≈ are worked out from the molar mass of the structure shown.

How the values were obtained:
[1] = Therapeutic Index measured as the MTD/MED ratio compared to that of compound 4; conditions: read-out: Therapeutic index
Summary of the method: (§1)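 Therapeutic index is MTD/MED, with ip dosing in 10% dimethyl sulfoxide-saline on a qd 1-4 or q4d 1, 5, 9 schedule. MED is the dose giving a 40% increase in life span over control in P-388-bearing mice. MTD is the LD10 in tumor-free male CDF1 mice (18-23 g) over 21 days, read from a log dose vs. percent mortality plot and averaged over 2-3 experiments.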

[2] = Therapeutic Index measured as the MTD/MED ratio compared to that of compound 3; conditions: read-out: Therapeutic index; summary of the method: as §1
P388 [3] = experiment: Number of mice with P-388 lymphocytic leukemia cured.(1.8 mg/kg),ip; 0/7; type: functional, Mus musculus
P388 [4] = experiment: Antitumor activity against P-388 lymphocytic leukemia in CDF1 hybrid male mice measured as median survival time (1.8 mg/kg),ip; type: functional, Mus musculus
Summary of the method: (§2)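 Male CDF1 mice (18-23 g) were inoculated ip with 10⁶ P-388 cells on day 0. Drug was given ip in 10% dimethyl sulfoxide-saline on days 1, 5 and 9. Test solutions were kept at 0-4 °C, protected from light, and checked periodically for stability and homogeneity by TLC and HPLC. Read-out was survival, median survival time, increase in life span and tumor-free cures per 7 animals.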

P388 [5] = experiment: Antitumor activity against P-388 lymphocytic leukemia in CDF1 hybrid male mice measured as percent increase in lifespan( 1.2 mg/kg),ip; type: functional; conditions: Mus musculus; summary of the method: as §2
P388 [6] = experiment: Antitumor activity against P-388 lymphocytic leukemia in CDF1 hybrid male mice measured as percent increase in lifespan(0.3 mg/kg),ip; type: functional, Mus musculus; summary of the method: as §2
P388 [7] = experiment: Number of mice with P-388 lymphocytic leukemia cured.( 0.6 mg/kg),ip; 0/7; type: functional, Mus musculus
P388 [8] = experiment: Maximum tolerated dose was determined compared to 7-(2,3-Epoxypropoxy)-actinomycin D against P-388 leukemia in mice(3 days); type: functional, Mus musculus
Summary of the method: (§3)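 Tumor-free male CDF1 mice (18-23 g) received a broad dose range ip in 10% dimethyl sulfoxide-saline, either on days 1, 5, 9 (three injections) or on 4 successive days (qd 1-4). Deaths were recorded over 21 days. MTD was the dose lethal to 10% (LD10), taken from a plot of log dose vs percent mortality. Average of two experiments.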

Homo sapiens = species on record: Homo sapiens; experiment: In vitro growth inhibitory activity against human lymphoblastic leukemia cells; type: functional; conditions: read-out: ID50 (the source's name)
Summary of the method: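 Human CCRF-CEM lymphoblastic leukemia cells were used in log-phase growth. Compounds were dissolved in Me2SO, and the final growth medium contained 1% Me2SO. Test solution homogeneity was checked by TLC and HPLC at each test.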

P388 [9] = experiment: Number of mice with P-388 lymphocytic leukemia cured.( 0.3 mg/kg),ip; 0/7; type: functional, Mus musculus
P388 [10] = experiment: Maximum tolerated dose was determined compared to 7-(2,3-Epoxypropoxy)-actinomycin D against P-388 leukemia in mice(4 days); type: functional, Mus musculus; summary of the method: as §3
P388 [11] = experiment: Antitumor activity against P-388 lymphocytic leukemia in CDF1 hybrid male mice measured as percent increase in lifespan( 0.15 mg/kg),ip; type: functional; conditions: Mus musculus; summary of the method: as §2
P388 [12] = experiment: Antitumor activity against P-388 lymphocytic leukemia in CDF1 hybrid male mice measured as median survival time (0.3 mg/kg),ip; type: functional, Mus musculus; summary of the method: as §2
P388 [13] = experiment: Number of mice with P-388 lymphocytic leukemia cured(1.2 mg/kg),ip; 0/7; type: functional, Mus musculus; summary of the method: as §2
P388 [14] = experiment: Antitumor activity against P-388 lymphocytic leukemia in CDF1 hybrid male mice measured as median survival time ( 1.2 mg/kg),ip; type: functional, Mus musculus; summary of the method: as §2
P388 [15] = experiment: Minimum effective dose was determined compared to 7-(2,3-Epoxypropoxy)-actinomycin D against P-388 leukemia in mice(4 days); type: functional, Mus musculus
Summary of the method: (§4)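 MED was the dose (mg/kg) giving a 40% increase in life span over control in mice bearing ip P-388 leukemia. Drug was given ip in 10% dimethyl sulfoxide-saline on a q4d 1, 5, 9 (three injections) or qd 1-4 (four injections) schedule.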

P388 [16] = experiment: Antitumor activity against P-388 lymphocytic leukemia in CDF1 hybrid male mice measured as percent increase in lifespan( 1.8 mg/kg),ip; type: functional; conditions: Mus musculus; summary of the method: as §2
P388 [17] = experiment: Antitumor activity against P-388 lymphocytic leukemia in CDF1 hybrid male mice measured as percent increase in lifespan( 0.6 mg/kg),ip; type: functional; conditions: Mus musculus; summary of the method: as §2
P388 [18] = experiment: Number of mice with P-388 lymphocytic leukemia cured(0.15 mg/kg),ip.; 0/7; type: functional, Mus musculus; summary of the method: as §2
P388 [19] = experiment: Antitumor activity against P-388 lymphocytic leukemia in CDF1 hybrid male mice measured as percent increase in lifespan( 3 mg/kg),ip; type: functional; conditions: Mus musculus; summary of the method: as §2
P388 [20] = experiment: Antitumor activity against P-388 lymphocytic leukemia in CDF1 hybrid male mice measured as median survival time (0.15 mg/kg),ip; type: functional, Mus musculus; summary of the method: as §2
P388 [21] = experiment: Antitumor activity against P-388 lymphocytic leukemia in CDF1 hybrid male mice measured as median survival time (3 mg/kg),ip; type: functional, Mus musculus; summary of the method: as §2
P388 [22] = experiment: Number of mice with P-388 lymphocytic leukemia cured( 3 mg/kg),ip; 0/7; type: functional, Mus musculus; summary of the method: as §2
P388 [23] = experiment: Minimum effective dose was determined compared to 7-(2,3-Epoxypropoxy)-actinomycin D against P-388 leukemia in mice(3 days); type: functional, Mus musculus; parameters: unit: mg/kg; summary of the method: as §4
P388 [24] = experiment: Antitumor activity against P-388 lymphocytic leukemia in CDF1 hybrid male mice measured as median survival time ( 0.6 mg/kg),ip; type: functional, Mus musculus; summary of the method: as §2

SMILES: Cc1c2oc3c(C)c(O)c(N)c(C(=O)N[C@@H]4C(=O)N[C@H](C(C)C)C(=O)N5CCC[C@H]5C(=O)N(C)CC(=O)N(C)[C@@H](C(C)C)C(=O)O[C@@H]4C)c3nc-2c(C(=O)N[C@@H]2C(=O)N[C@H](C(C)C)C(=O)N3CCC[C@H]3C(=O)N(C)CC(=O)N(C)[C@@H](C(C)C)C(=O)O[C@@H]2C)cc1=O [listing 1 of 2 here]
- selectivity ratio [1]: 10
- selectivity ratio [2]: 15

SMILES: Cc1c2oc3c(C)c(O)c(N)c(C(=O)N[C@@H]4C(=O)N[C@H](C(C)C)C(=O)N5CCC[C@H]5C(=O)N(C)CC(=O)N(C)[C@@H](C(C)C)C(=O)O[C@@H]4C)c3nc-2c(C(=O)N[C@@H]2C(=O)N[C@H](C(C)C)C(=O)N3CCC[C@H]3C(=O)N(C)CC(=O)N(C)[C@@H](C(C)C)C(=O)O[C@@H]2C)cc1=O [listing 2 of 2 here]
- Cure (P388 [3]): 0
- MST (P388 [4]): 26 days
- ILS at 1.2 mg/kg (P388 [5]): 127%
- ILS (P388 [6]): 55%
- Cure (P388 [7]): 0
- MTD (P388 [8]): 4.2
- IC50 (Homo sapiens): 0.95 µg/mL (≈ 0.747 µM)
- Cure (P388 [9]): 0
- MTD (P388 [10]): 2
- ILS at 0.15 mg/kg (P388 [11]): 10%
- MST (P388 [12]): 17 days
- Cure (P388 [13]): 0
- MST (P388 [14]): 25 days
- MED (P388 [15]): 0.2
- ILS at 1.8 mg/kg (P388 [16]): 136%
- ILS at 0.6 mg/kg (P388 [17]): 89%
- Cure (P388 [18]): 0
- ILS at 3 mg/kg (P388 [19]): 37%
- MST (P388 [20]): 12 days
- MST (P388 [21]): 15 days
- Cure (P388 [22]): 0
- MED (P388 [23]): 0.275
- MST (P388 [24]): 21 days

SMILES: Cc1c2oc3c(C)c(OCC(O)CO)cc(C(=O)N[C@@H]4C(=O)N[C@H](C(C)C)C(=O)N5CCC[C@H]5C(=O)N(C)CC(=O)N(C)[C@@H](C(C)C)C(=O)O[C@@H]4C)c3nc-2c(C(=O)N[C@@H]2C(=O)N[C@H](C(C)C)C(=O)N3CCC[C@H]3C(=O)N(C)CC(=O)N(C)[C@@H](C(C)C)C(=O)O[C@@H]2C)c(N)c1=O (some centres not stated)
- selectivity ratio [1]: 6
- selectivity ratio [2]: 12
